Test results published in ChEMBL document CHEMBL4400542, “Epidermal Growth Factor Receptor-Targeted Multifunctional Photosensitizers for Bladder Cancer Imaging and Photodynamic Therapy” (J Med Chem, 2019).
Activity calls are given as the source filed them. No cut-off for these calls is given here.

How the values were obtained:
[1] = Induction of singlet oxygen generation assessed as energy transfer from the triplet chlorins to oxygen by femtosecond transient absorption spectroscopy; format: functional
[2] = Induction of singlet oxygen generation in Ar-saturated toluene solution at 670 nm assessed as decay rate constant of triplet excited state by femtosecond transient absorption spectroscopy; format: functional
[3] = Drug uptake in human T24 cells xenografted in SCID mouse at 0.47 umol/kg formulated with 2% pluronic F-127 solution and measured at 24 hrs post injection by IVIS analysis; format: ADME, cell-based, T-24; details: in vivo
Method in brief: (§1)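 SCID mice (3/group) bearing UMUC3 or T24 tumors of 4–5 mm injected with PS at 0.47 µmol/kg in Tween80 or Pluronic F-127. Tumor, liver and skin fluorescence followed by IVIS optical imaging (ex 675 nm, em 720) at several time points including 24 h.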

[4] = Drug uptake in human UM-UC-3 cells xenografted in SCID mouse at 0.47 umol/kg formulated with 1% tween 80 solution and measured at 24 hrs post injection by IVIS analysis; format: ADME, cell-based, UMUC3; details: in vivo; method in brief: as §1
UMUC3 [5] = test: Anti-tumor activity against human UM-UC-3 cells xenografted in SCID mouse assessed as tumor necrosis at 0.47 umol/kg, iv in presence of 135 J/cm2 light irradiation at 24 hrs post injection and measured at 72 hrs post light exposure; format: functional, organism-based
[6] = Drug uptake in human UM-UC-3 cells assessed as increase in gray value intensity at 500 nM after 48 hrs in absence of gleevec by Hoechst 33342 staining based fluorescence microscopy; format: ADME, cell-based; details: umuc3, 24 h, 0.5 µM, in the assay text read “24 hrs” for “48 hrs”
Method in brief: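 Cells plated at 100k per well, grown to 80% confluency, refreshed, then incubated 24 h with PS at 500 nM with or without Gleevec 5 µM. Washed twice with PBS, Hoechst 33342 added, imaged by fluorescence microscopy; grey value normalized to cell number, triplicate groups and images.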

[7] = Induction of singlet oxygen generation in oxygen-free toluene solution at 670 nm assessed as decay rate constant of triplet excited state by femtosecond transient absorption spectroscopy; format: functional
[8] = Drug uptake in human UM-UC-3 cells xenografted in SCID mouse at 0.47 umol/kg formulated with 2% pluronic F-127 solution and measured at 24 hrs post injection by IVIS analysis; format: ADME, cell-based, UMUC3; details: in vivo; method in brief: as §1
[9] = Drug uptake in human T24 cells xenografted in SCID mouse at 0.47 umol/kg formulated with 1% tween 80 solution and measured at 24 hrs post injection by IVIS analysis; format: ADME, cell-based, T-24; details: in vivo; method in brief: as §1
[10] = Induction of singlet oxygen generation in oxygen-saturated toluene solution at 670 nm assessed as decay rate constant of triplet excited state by femtosecond transient absorption spectroscopy; format: functional
[11] = Induction of singlet oxygen generation in toluene solution in presence of oxygen at 670 nm assessed as decay rate constant of triplet excited state by femtosecond transient absorption spectroscopy; format: functional
T-24 [12] = test: Induction of apoptosis in human T24 cells assessed as increase in apoptotic cells at 100 nM in presence of light by Annexin V/propidium iodide-stining based flow cytometry; format: functional, cell-based
T-24 [13] = test: Induction of apoptosis in human T24 cells assessed as increase in necrotic cells at 1 uM in presence of light by Annexin V/propidium iodide-stining based flow cytometry; format: functional, cell-based
T-24 [14] = test: Induction of apoptosis in human T24 cells assessed as increase in apoptotic cells at 1 uM in presence of light by Annexin V/propidium iodide-stining based flow cytometry; format: functional, cell-based
UMUC3 [15] = test: Induction of apoptosis in human UM-UC-3 cells assessed as increase in apoptotic cells at 100 nM in presence of light by Annexin V/propidium iodide-stining based flow cytometry; format: functional, cell-based
UMUC3 [16] = test: Induction of apoptosis in human UM-UC-3 cells assessed as increase in necrotic cells at 1 uM in presence of light by Annexin V/propidium iodide-stining based flow cytometry; format: functional, cell-based
UMUC3 [17] = test: Induction of apoptosis in human UM-UC-3 cells assessed as increase in necrotic cells at 100 nM in presence of light by Annexin V/propidium iodide-stining based flow cytometry; format: functional, cell-based
UMUC3 [18] = test: Induction of apoptosis in human UM-UC-3 cells assessed as increase in apoptotic cells at 1 uM in presence of light by Annexin V/propidium iodide-stining based flow cytometry; format: functional, cell-based
UMUC3 [19] = test: Anti-tumor activity against human UM-UC-3 cells xenografted in SCID mouse assessed as tumor cure at 0.47 umol/kg, iv in presence of 135 J/cm2 light irradiation at 24 hrs post injection and measured at day 60; format: functional
Method in brief: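 UMUC-3 cells implanted in right flank of SCID mice; at 4–5 mm tumors, PS given i.v. at 0.47 µmol/kg. Tumors exposed to 665 nm light, 135 J/cm2 at 75 mW/cm2, 24 h post-injection. Tumor regrowth monitored daily; mice euthanized at >400 mm3; tumor-free status scored at day 60.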

Row | Drug uptake [3] | Drug uptake [4] | Drug uptake [6] | Drug uptake [8] | Drug uptake [9] | Compound | K [1] | K [2] | Activity (UMUC3 [5]) | K [7] | K [10] | K [11] | Activity (T-24 [12]) | Activity (T-24 [13]) | Activity (T-24 [14]) | Activity (UMUC3 [15]) | Activity (UMUC3 [16]) | Activity (UMUC3 [17]) | Activity (UMUC3 [18]) | Activity (UMUC3 [19])
1 | Active | Active | Not Active | Active | Active | CCC1=C(C)c2cc3[nH]c(cc4nc(c5c6[nH]c(cc1n2)c(C)c6C(=O)C5)[C@@H](CCC(=O)NCc1cccc(I)c1)[C@@H]4C)c(C)c3C(C)OCc1cccc(C#Cc2cccc(Nc3ncnc4cc(OCCOC)c(OCCOC)cc34)c2)c1 (stereo not given in full) | 3.17 ×10⁹ /M/s | 4.27 ×10⁴ /s | inactive | 4.27 ×10⁴ /s | 6.34 ×10⁵ /s | 0.634 ×10⁶ /s |  |  |  |  |  |  |  | 
2 |  |  | Active |  |  | CCC1=C(C)c2cc3[nH]c(cc4nc(c5c6[nH]c(cc1n2)c(C)c6C(=O)C5)[C@@H](CCC(=O)OC)[C@@H]4C)c(C)c3C(C)OCc1cccc(I)c1 (stereo not given in full) |  |  |  |  |  |  | inactive | Active | Active | Active | Active | Active | Active | 20%
